# Key:
# [1] = tested on: Rattus norvegicus; assay: Maximum percentage reduction in mean blood pressure in metacorticoid (DOCA) hypertensive rats at a standard oral dose of 100 mg/kg; format: functional
# Procedure, shortened: (§1)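 Rats were DOCA hypertensive. For oral dosing, food was withdrawn 18 h before; rats dosed ip were not starved. The vehicle was isotonic saline. Pressure was recorded by transducer under minimal restraint: twice before dosing, then at 1, 2, 3, 5 and 22 h. MABP was taken as diastolic + one-third pulse pressure. The value is the maximum % fall from the mean of the two pretreatment readings, n = 3-5.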
# [2] = species: Rattus norvegicus; assay: Increase in diastolic blood pressure for 6 Htz electrical stimulation in the pithed rats; format: functional, Artery
# Procedure, shortened: (§2)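 Male rats (200-300 g) were given drug or isotonic saline ip, in groups of five, 2 h before pithing (one reference agent 1 h before). Doses were 50 or 25 mg/kg, or 5 mg/kg for the reference agent. Rats were put under halothane, tracheally cannulated, pithed through the left orbit and ventilated with room air at 50 strokes/min. After iv tubocurarine (1 mg/kg), the whole sympathetic outflow was stimulated at 1, 3 or 6 Hz (0.5 ms, 20 V, 15 s). The rise in diastolic pressure was recorded in mmHg.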
# [3] = species: Rattus norvegicus; assay: Increase in diastolic blood pressure for 3 Htz electrical stimulation in the pithed rats; format: functional, Artery; procedure, shortened: as §2
# [4] = tested on: Rattus norvegicus; assay: Increase in diastolic blood pressure for 0.1 ug/kg intravenous dosing of angiotensin in pithed rats; format: functional, Artery
# Procedure, shortened: (§3)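 The pithed-rat preparation was used: male rats (200-300 g) got drug or isotonic saline ip in groups of five, 2 h beforehand (one reference agent 1 h). Doses were 50, 25 or 5 mg/kg. Rats were under halothane, cannulated, pithed and ventilated with room air. Noradrenaline (0.1-1.0 µg/kg) or angiotensin (0.03-0.3 µg/kg) was injected iv, and the increase in diastolic pressure was recorded in mmHg.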
# [5] = tested on: Rattus norvegicus; assay: Increase in diastolic blood pressure for 0.1 ug/kg intravenous dosing of noradrenaline in pithed rats; format: functional, Artery; procedure, shortened: as §3
# [6] = tested on: Rattus norvegicus; assay: Increase in diastolic blood pressure for 0.3 ug/kg intravenous dosing of angiotensin in pithed rats; format: functional, Artery; procedure, shortened: as §3
# [7] = species: Rattus norvegicus; assay: Increase in diastolic blood pressure for 1 Htz electrical stimulation in the pithed rats; format: functional, Artery; procedure, shortened: as §2
# [8] = tested on: Rattus norvegicus; assay: Increase in diastolic blood pressure for 0.3 ug/kg intravenous dosing of noradrenaline in pithed rats; format: functional, Artery; procedure, shortened: as §3
# [9] = tested on: Rattus norvegicus; assay: Increase in diastolic blood pressure for 0.03 ug/kg intravenous dosing of angiotensin in pithed rats; format: functional, Artery; procedure, shortened: as §3
# [10] = tested on: Rattus norvegicus; assay: Increase in diastolic blood pressure for 1.0 ug/kg intravenous dosing of noradrenaline in pithed rats; format: functional, Artery; procedure, shortened: as §3
# [11] = tested on: Rattus norvegicus; assay: Maximum percentage reduction in mean arterial blood pressure in metacorticoid (DOCA) hypertensive rats at a standard oral dose of 100 mg/kg; format: functional; procedure, shortened: as §1
# [12] = tested on: Rattus norvegicus; assay: Maximum percentage reduction in mean blood pressure in metacorticoid (DOCA) hypertensive rats at a standard oral dose of 100 mg/kg; IA = Inactive;Maximum percentage fall in MABP <10%; format: functional, organism-based; set-up: dose 100 mg/kg; procedure, shortened: as §1
# [13] = tested on: Rattus norvegicus; assay: Maximum percentage reduction in mean blood pressure in metacorticoid (DOCA) hypertensive rats at a standard oral dose of 50 mg/kg; format: functional; procedure, shortened: as §1
Structure (SMILES),Reduction [1],Reduction [11],further results
COc1cccc(OC)c1-c1nnc(N=C(N)N)s1,16%,,
NNc1nncc2ccccc12 [HYDRALAZINE],,,Increase in blood pressure [2]: 54 mmHg; Increase in blood pressure [3]: 42 mmHg; Increase in blood pressure [4]: 21 mmHg; Increase in blood pressure [5]: 8 mmHg; Increase in blood pressure [6]: 38 mmHg; Increase in blood pressure [7]: 28 mmHg; Increase in blood pressure [8]: 15 mmHg; Increase in blood pressure [9]: 8 mmHg; Increase in blood pressure [10]: 28 mmHg
Cc1ccccc1-c1nnc(NC(=N)NCCc2ccccc2)s1.Cl,,29%,
Cc1ccccc1-c1nnc(Nc2ncc[nH]2)s1.Cl,,40%,
Cc1ccccc1-c1nnc(NC(=N)NCc2ccccc2)s1.Cl,12%,,
CCc1ccccc1-c1nnc(N=C(N)N)s1,12%,,
Cl.N=C(N)Nc1nnc(-c2ccc(C(F)(F)F)cc2)s1,,18%,
Cl.N=C(N)Nc1nnc(-c2cccc(F)c2)s1,,20%,
C=CCNC(=N)Nc1nnc(-c2ccccc2C)s1.Cl,,28%,
C/N=C(/N)Nc1nnc(-c2ccccc2C)s1,31%,,
Cl.N=C(N)Nc1nnc(-c2cccc(Cl)c2)s1,,12%,
Cc1ccccc1-c1nnc(NC(=N)N2CCCC2)s1,,,Reduction [12]: Not significant
Cc1ccccc1-c1nnc(NC(=N)NC(C)(C)C)s1.Cl,,18%,
Cc1ccccc1-c1nnc(NC(=N)N2CCOCC2)s1.Cl,16%,,
Cl.N=C(N)Nc1nnc(-c2ccc(F)cc2)s1,,20%,
Cl.N=C(N)Nc1nnc(-c2ccccc2N)s1,14%,,
Cl.N=C(N)Nc1nnc(-c2ccccc2I)s1,41%,,Reduction [13]: 28%
Cc1ccccc1-c1nnc(NC(=N)NCC2CCCO2)s1.Cl (stereo not drawn),17%,,
Cc1ccc(C)c(-c2nnc(N=C(N)N)s2)c1,,,Reduction [12]: Not significant
Cc1ccccc1-c1nnc(N(C)C2=NCCN2)s1,,,Reduction [12]: Not significant
Cc1ccc(-c2nnc(N=C(N)N)s2)cc1C.Cl,33%,,
Cc1ccccc1-c1nnc(NC(=N)NCCN)s1.Cl,,32%,

Structure (SMILES),Reduction [1],Reduction [11],further results
CCCC/N=C(\NCCCN(C)C)Nc1nnc(-c2ccccc2C)s1,,,Reduction [12]: Not significant
COCC/N=C(/N)Nc1nnc(-c2ccc(OC)c(OC)c2)s1.Cl,20%,,
Cl.N=C(N)Nc1nnc(-c2ccccc2Cl)s1,,30%,
Cl.N=C(N)Nc1nnc(-c2ccccc2C(F)(F)F)s1,,26%,
COCC/N=C(/N)Nc1nnc(-c2ccc(F)cc2C)s1.Cl,33%,,
COc1ccccc1-c1nnc(N=C(N)N)s1.Cl,26%,,
Cl.N=C(N)Nc1nnc(-c2ccc(Cl)c(Cl)c2)s1,15%,,
Cc1ccc(-c2nnc(N=C(N)N)s2)cc1,,,Reduction [12]: Not significant
COc1cc(C)c(-c2nnc(N=C(N)N)s2)cc1OC.Cl,24%,,
Cl.N=C(N)Nc1nnc(-c2cccc(C(F)(F)F)c2)s1,,14%,
Cl.N=C(N)Nc1nnc(-c2ccco2)s1,24%,,
Cc1ccccc1-c1nnc(NC(=N)NC2CCC2)s1,,,Reduction [12]: Not significant
Cc1ccccc1-c1nnc(NC2=NCCCN2)s1.Cl,,13%,
Cc1ccccc1-c1nnc(NC(=N)N(C)C)s1.Cl,18%,,
COCC/N=C(/N)Nc1nnc(-c2ccccc2I)s1.Cl,33%,,
Cc1ccccc1-c1nnc(NC(=N)NCCO)s1.Cl,35%,,
Cl.N=C(N)Nc1nnc(-c2ccccc2F)s1,,31%,
Cc1ccc(F)cc1-c1nnc(N=C(N)N)s1.Cl,21%,,
COc1ccc(-c2nnc(N=C(N)N)s2)cc1OC.Cl,21%,,
Cc1cc(F)ccc1-c1nnc(N=C(N)N)s1.Cl,34%,,
Cl.N=C(N)Nc1nnc(-c2ccccc2[N+](=O)[O-])s1,17%,,
CSCC/N=C(/N)Nc1nnc(-c2ccccc2C)s1.Cl,,18%,

# From ChEMBL document CHEMBL1124108, “Antihypertensive thiadiazoles. 2. Vasodilator activity of some 2-aryl-5-guanidino-1,3,4-thiadiazoles” (1988)
